Experimental data taken from ChEMBL document CHEMBL3286172, “Exploring the role of 2-chloro-6-fluoro substitution in 2-alkylthio-6-benzyl-5-alkylpyrimidin-4(3H)-ones: effects in HIV-1-infected cells and in HIV-1 reverse transcriptase enzymes” (J Med Chem, 2014).

What was measured:
[1] = test system: Human immunodeficiency virus 1; test: Antiviral activity against wild type HIV-1 NL4-3 infected in human MT4 cells assessed as inhibition of virus-induced cytopathic effect by MTT method; type: functional, organism-based; settings: Human immunodeficiency virus 1, NL4-3, MT4
Summary of the method: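 MT-4 lymphoid cells infected with wild-type HIV-1 NL4-3 while exposed to a range of drug concentrations. Viable cells counted by tetrazolium (MTT) colorimetry at day 5 post-infection. Means of at least two experiments.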

[2] = Cytotoxicity against human MT4 cells assessed as induction of cell death by MTT method; type: cell-based
Summary of the method: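 Mock-infected MT-4 cells exposed to a range of drug concentrations. Viability read by MTT colorimetry at day 5. […] Top concentration was limited where compound precipitated in the culture medium. Means of at least two experiments.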

[3] = test system: Human immunodeficiency virus 1; test: Antiviral activity against HIV-1 harboring NNTRI-resistant reverse transcriptase K103N mutant infected in human MT4 cells assessed as inhibition of virus-induced cytopathic effect by MTT method; type: functional, organism-based; settings: Human immunodeficiency virus 1, MT4
[4] = test system: Human immunodeficiency virus 1; test: Antiviral activity against HIV-1 harboring NNTRI-resistant reverse transcriptase Y181C mutant infected in human MT4 cells assessed as inhibition of virus-induced cytopathic effect by MTT method; type: functional, organism-based; settings: Human immunodeficiency virus 1, MT4
Summary of the method: (§1)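 MT-4 lymphoid cells infected with HIV-1 carrying RT K103N, Y181C or Y188L, with a range of drug concentrations present. Viable cells counted by MTT colorimetric assay at day 5 post-infection. […] Highest concentration tested was limited by precipitation in culture medium. Means of at least two experiments.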

[5] = test system: Human immunodeficiency virus 1; test: Antiviral activity against HIV-1 harboring NNTRI-resistant reverse transcriptase Y188L mutant infected in human MT4 cells assessed as inhibition of virus-induced cytopathic effect by MTT method; type: functional, organism-based; settings: Human immunodeficiency virus 1, MT4; summary of the method: as §1
[6] = test system: Human immunodeficiency virus 1; test: Fold resistance, ratio of ID50 for HIV-1 recombinant NNTRI-resistant reverse transcriptase K103N mutant to ID50 for wild type HIV-1 recombinant reverse transcriptase
Summary of the method: (§2)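 Recombinant wt or mutant HIV-1 RT, purified to >95%, at 2-4 nM. RNA-dependent DNA polymerase activity with 0.5 µg poly(rA)/oligo(dT)10:1 (0.3 µM 3'-OH ends), 10 µM [3H]-dTTP and 8% final DMSO. Incorporation was sampled at 2-min intervals. ID50 came from fitting to a fully non-competitive model. Ratio is ID50 mutant/ID50 wt. Means of at least three experiments.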

[7] = test system: Human immunodeficiency virus 1; test: Fold resistance, ratio of ID50 for HIV-1 recombinant NNTRI-resistant reverse transcriptase L100I mutant to ID50 for wild type HIV-1 recombinant reverse transcriptase; summary of the method: as §2
[8] = molecular target: Human immunodeficiency virus type 1 reverse transcriptase (Human immunodeficiency virus 1) (UniProt Q72547)
[9] = test system: Human immunodeficiency virus type 1 reverse transcriptase (Human immunodeficiency virus 1), Q72547 [K103N]
[10] = test system: Human immunodeficiency virus type 1 reverse transcriptase (Human immunodeficiency virus 1), Q72547 [L100I]
[11] = Selectivity index, ratio of CC50 for human MT4 cells to EC50 for wild type HIV-1 NL4-3 infected in human MT4 cells; type: toxicity, cell-based; settings: read-out: Ratio CC50/EC50
Summary of the method: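 Ratio of CC50 to EC50, both from MTT readings in MT-4 cells at day 5. CC50 was taken in mock-infected cells and EC50 in cells infected with wild-type NL4-3. Values are means of at least two experiments.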

[12] = test system: Human immunodeficiency virus 1; test: Fold resistance, ratio of EC50 for HIV-1 harboring NNTRI-resistant reverse transcriptase K103N mutant infected in human MT4 cells to EC50 for wild type HIV-1 NL4-3 infected in human MT4 cells; type: functional
[13] = test system: Human immunodeficiency virus 1; test: Fold resistance, ratio of EC50 for HIV-1 harboring NNTRI-resistant reverse transcriptase Y181C mutant infected in human MT4 cells to EC50 for wild type HIV-1 NL4-3 infected in human MT4 cells; type: functional
Summary of the method: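 MT-4 cells infected with HIV-1 mutant (K103N or Y181C) or wild-type NL4-3, with drug present. […] Fold resistance is the mutant EC50 divided by the wild-type NL4-3 EC50. EC50 values are means of at least two experiments.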

[14] = test system: Human immunodeficiency virus 1; test: Fold resistance, ratio of EC50 for HIV-1 harboring NNTRI-resistant reverse transcriptase Y188L mutant infected in human MT4 cells to EC50 for wild type HIV-1 NL4-3 infected in human MT4 cells; type: functional
Summary of the method: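 HIV-1 NL4-3 (wt) or Y188L mutant infection of MT-4 cells across a range of drug concentrations. Viable cells were counted by MTT at day 5 post-infection. […] Fold resistance is mutant EC50 over wt EC50. Means of at least two experiments.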

[15] = test system: Human immunodeficiency virus 1; test: Fold resistance, ratio of ID50 for HIV-1 recombinant NNTRI-resistant reverse transcriptase Y181I mutant to ID50 for wild type HIV-1 recombinant reverse transcriptase
Summary of the method: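 RNA-dependent DNA polymerase activity with 0.5 µg poly(rA)/oligo(dT)10:1 (0.3 µM 3'-OH ends), 10 µM [3H]-dTTP and 8% final DMSO. Incorporation was sampled at 2-min intervals. ID50 came from fitting to a fully non-competitive model. Means of at least three experiments.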

Structure (SMILES) | EC50 [1] [nM] | CC50 [2] [nM] | EC50 [3] [nM] | EC50 [4] [nM] | EC50 [5] [nM] | Ratio [6] | Ratio [7] | ID50 [8] [nM] | ID50 [9] [nM] | ID50 [10] [nM] | selectivity ratio [11] | Ratio EC50 [12] | Ratio EC50 [13] | Ratio EC50 [14] | Ratio [15]
CCCCSc1nc(C(C)c2c(F)cccc2Cl)cc(=O)[nH]1 (racemic) | 0.3 | > 73000 | 1100 | 3900 | 5600 | 220 | 60 | 10 | 2200 | 600 |  |  |  |  | 
CC(C)Sc1nc(C(C)c2c(F)cccc2Cl)cc(=O)[nH]1 (racemic) | 2 | > 75000 | 1100 | 7500 | 30700 |  |  | 8 | 1300 | 340 | > 37500 | 550 | 3750 | 15350 | 
CCC(c1nc(SC(C)C)[nH]c(=O)c1C)c1c(F)cccc1F (racemic) | 4 | > 30000 | 530 | 750 | 270 |  |  | 4 | 310 | 210 | > 7500 | 132 | 187 | 67 | 
CCC(C)Sc1nc(C(CC)c2c(F)cccc2F)c(C)c(=O)[nH]1 (racemic) | 0.8 | > 3000 | 200 | 300 | 900 |  |  | 6 | 140 | 48 | > 3750 | 250 | 375 | 1125 | 
CCCSc1nc(C(CC)c2c(F)cccc2Cl)c(C)c(=O)[nH]1 (racemic) | 26 | > 3000 | 2100 | 2800 | > 3000 | 126 | 48 | 5 | 630 | 240 | > 115 | 81 | 108 |  | 700
CC[C@H](C)Sc1nc([C@@H](C)c2c(F)cccc2Cl)cc(=O)[nH]1 | 144 | > 73000 | 7640 | > 73300 | > 73300 |  | 4 |  |  |  | > 507 | 53 |  |  | 
CCc1c(C(C)c2c(F)cccc2F)nc(SC2CCCC2)[nH]c1=O (racemic) | 160 | > 3000 | > 3000 | > 3000 | > 3000 | 100 | 65 | 2 | 200 | 130 | > 19 |  |  |  | 900
CC[C@H](C)Sc1nc([C@H](C)c2c(F)cccc2Cl)c(C)c(=O)[nH]1 (racemic) | 43900 | > 70400 | > 70000 | 64000 | > 70000 |  | 0.1 |  |  |  |  |  |  |  | 
CC(c1cc(=O)[nH]c(SC2CCCC2)n1)c1c(F)cccc1Cl (racemic) | 0.3 | > 71000 | 900 | 3000 | > 71000 |  |  | 15 | 1800 | 1100 | > 237000 | 3000 | 10000 |  | 
CCC(C)Sc1nc(O)c(C)c(C(C)c2c(F)cccc2F)n1 (racemic) | 0.9 | > 3000 | 110 | 71 | > 3000 |  |  | 31 | 1700 | 670 | > 3330 | 122 | 79 |  | 
CC[C@H](C)Sc1nc([C@H](C)c2c(F)cccc2Cl)cc(=O)[nH]1 (racemic) | 11 | > 39000 | 1220 | 1240 | 7400 | 229 | 24 |  |  |  | > 3540 | 111 | 113 | 673 | 
CCCCSc1nc(C(C)c2c(F)cccc2F)c(CC)c(=O)[nH]1 (racemic) | 57 | > 3000 | > 3000 | > 3000 | > 3000 | 130 | 93 | 3 | 390 | 280 | > 53 |  |  |  | 1000
CC[C@@H](C)Sc1nc([C@@H](C)c2c(F)cccc2Cl)c(C)c(=O)[nH]1 | 1.4 | > 70400 | 150 | 890 | 3300 | 69 | 37 |  |  |  |  |  |  |  | 
CC[C@@H](C)Sc1nc([C@@H](C)c2c(F)cccc2Cl)cc(=O)[nH]1 | 47 | > 52000 | 5560 | 13200 | > 51600 | 365 | 4 |  |  |  | > 1110 | 118 | 281 |  | 
Cc1c(O)nc(SC(C)C)nc1C(C)c1c(F)cccc1F (racemic) | 1 |  | 270 | 120 | > 3000 |  |  | 3 | 580 | 280 |  | 270 | 120 |  | 
CCCSc1nc(Cc2c(F)cccc2Cl)c(C)c(=O)[nH]1 | 86 | > 76000 | 9200 | 2300 | > 76000 |  |  |  |  |  | > 884 | 107 | 27 |  | 
CCCSc1nc(C(C)c2c(F)cccc2Cl)cc(=O)[nH]1 (racemic) | 3 | > 75000 | 890 | 2300 | 7900 |  |  | 8 | 1300 | 500 | > 25000 | 297 | 767 | 2633 | 
CCC(c1nc(SC2CCCC2)[nH]c(=O)c1C)c1c(F)cccc1F (racemic) | 11 | 30000 | 1000 | 1100 | 1600 |  |  | 5 | 380 | 110 | 2730 | 91 | 100 | 145 | 
CCCSc1nc(C(CC)c2c(F)cccc2F)c(C)c(=O)[nH]1 (racemic) | 12 | > 3000 | > 3000 | > 3000 | > 3000 | 70 | 37 | 6 | 420 | 220 | > 250 |  |  |  | 600
CC[C@H](C)Sc1nc([C@@H](C)c2c(F)cccc2Cl)c(C)c(=O)[nH]1 | 3660 | > 47000 | > 47000 | > 47000 | > 47000 |  | 0.2 |  |  |  |  |  |  |  | 
CC[C@@H](C)Sc1nc([C@H](C)c2c(F)cccc2Cl)c(C)c(=O)[nH]1 | 0.06 | > 70400 | 15 | 87 | 390 | 101 | 41 |  |  |  |  |  |  |  | 
